Experimental data as given in ChEMBL document CHEMBL5131576, “Turning the Other Cheek: Influence of the cis-Tetrafluorocyclohexyl Motif on Physicochemical and Metabolic Properties” (ACS Med Chem Lett, 2022).
≈ marks a conversion by molar mass, not a printed value.

Experiments:
[1] = Kinetic solubility of the compound; assay type: physicochemical
[2] = Permeability across apical to basolateral side in MDCK cells pgp knock out incubated up to 180 mins by LC_MS/MS analysis; assay type: ADME, cell-based, Canis lupus familiaris; conditions: dog, read-out: permeability
Summary of the method: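 MDCK cells with the endogenously expressed canine MDR1 gene knocked out; transport measured in the apical-to-basolateral direction; apparent permeability reported in 10^-6 cm/s.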

| Compound | Kinetic_solubility [1] | Papp A→B at 3 h [2] [×10⁻⁶ cm/s] | solubility kinetic [1] [µM] |
| --- | --- | --- | --- |
| O=C(NCC1CCOCC1)c1ccc([C@H]2[C@@H](F)[C@@H](F)C[C@@H](F)[C@H]2F)cc1 | – | 20.3 | – |
| c1ncc(-c2ccc(C3CCCCC3)cc2)cn1 | Soluble | – | – |
| CN(Cc1cccnc1)C(=O)c1ccc([C@H]2[C@@H](F)[C@@H](F)C[C@@H](F)[C@H]2F)cc1 | – | 16.3 | – |
| O=C(NCc1cc[nH]n1)c1ccc([C@H]2[C@@H](F)[C@@H](F)C[C@@H](F)[C@H]2F)cc1 | – | 2.1 | – |
| CC(C(=O)Nc1ccc([C@H]2[C@@H](F)[C@@H](F)C[C@@H](F)[C@H]2F)cc1)n1cncn1 (some centres not stated) | – | 5.5 | – |
| O=C(Cc1cccnc1)Nc1ccc(C2CCCCC2)cc1 | < 1 µM | 19.9 | – |
| CC(C(=O)Nc1ccc(C2CCCCC2)cc1)n1cncn1 (configuration not stated) | – | 29.5 | – |
| O=C(Cn1ccnc1)Nc1ccc(C2CCCCC2)cc1 | – | 11.1 | – |
| N#CCC(=O)Nc1ccc([C@H]2[C@@H](F)[C@@H](F)C[C@@H](F)[C@H]2F)cc1 | – | 16 | – |
| O=C(c1ccc([C@H]2[C@@H](F)[C@@H](F)C[C@@H](F)[C@H]2F)cc1)N1CC(O)C1 | – | 6.7 | – |
| O=C(Cn1ccnc1)Nc1ccc([C@H]2[C@@H](F)[C@@H](F)C[C@@H](F)[C@H]2F)cc1 | – | 0.9 | – |
| NS(=O)(=O)c1cccc(-c2ccc(C3CCCCC3)cc2)c1 | Soluble | – | – |
| COCCN(C)C(=O)c1ccc([C@H]2[C@@H](F)[C@@H](F)C[C@@H](F)[C@H]2F)cc1 | – | 9.4 | – |
| CN(CCC#N)C(=O)c1ccc([C@H]2[C@@H](F)[C@@H](F)C[C@@H](F)[C@H]2F)cc1 | – | 8.1 | – |
| CN1CCN(C(=O)c2ccc([C@H]3[C@@H](F)[C@@H](F)C[C@@H](F)[C@H]3F)cc2)CC1=O | – | 4.5 | – |
| NC(=O)CCNC(=O)c1ccc([C@H]2[C@@H](F)[C@@H](F)C[C@@H](F)[C@H]2F)cc1 | – | 0.4 | – |
| CN(C)CCC(=O)Nc1ccc([C@H]2[C@@H](F)[C@@H](F)C[C@@H](F)[C@H]2F)cc1 | – | 3.7 | – |
| O=C(Nc1ccc([C@H]2[C@@H](F)[C@@H](F)C[C@@H](F)[C@H]2F)cc1)c1cn[nH]c1 | – | – | 136 (≈ 46.4 µg/mL) |
| O=C(Cc1cccnc1)Nc1ccc([C@H]2[C@@H](F)[C@@H](F)C[C@@H](F)[C@H]2F)cc1 | – | 15 | – |
| COCCC(=O)Nc1ccc([C@H]2[C@@H](F)[C@@H](F)C[C@@H](F)[C@H]2F)cc1 | – | 18.1 | – |
| CN(Cc1cccnc1)C(=O)c1ccc(C2CCCCC2)cc1 | – | 12.1 | – |
| O=C(COCC(F)F)Nc1ccc(C2CCCCC2)cc1 | < 1 µM | – | – |
| CN1CCC(c2ccc(-c3ccc(C4CCCCC4)cc3)cn2)CC1 | Soluble | – | – |
| CC(=O)N1CC(C(=O)Nc2ccc([C@H]3[C@@H](F)[C@@H](F)C[C@@H](F)[C@H]3F)cc2)C1 | – | 0.6 | – |
| CN1CCN(C(=O)c2ccc([C@H]3[C@@H](F)[C@@H](F)C[C@@H](F)[C@H]3F)cc2)CC1 | – | 18.6 | – |

The remaining lines, values ahead:

| Kinetic_solubility [1] | Papp A→B at 3 h [2] [×10⁻⁶ cm/s] | solubility kinetic [1] [µM] | Compound |
| --- | --- | --- | --- |
| < 1 µM | – | – | O=C(Nc1ccc(C2CCCCC2)cc1)c1cn[nH]c1 |
| – | 23 | – | O=C(NCCc1cccnc1)c1ccc(C2CCCCC2)cc1 |
| – | 35.9 | – | O=C(NCC1CCOCC1)c1ccc(C2CCCCC2)cc1 |
| – | 18.6 | – | N#CCC(=O)Nc1ccc(C2CCCCC2)cc1 |
| Soluble | 20.3 | – | CN1CCN(C(=O)c2ccc(C3CCCCC3)cc2)CC1 |
| – | 18.7 | – | CN(CCC#N)C(=O)c1ccc(C2CCCCC2)cc1 |
| – | 16.7 | – | O=C(NCc1cc[nH]n1)c1ccc(C2CCCCC2)cc1 |
| – | 9.4 | – | COCCN(C)C(=O)c1ccc(C2CCCCC2)cc1 |
| – | 3.5 | – | O=C(NCCN1CCCC1=O)c1ccc([C@H]2[C@@H](F)[C@@H](F)C[C@@H](F)[C@H]2F)cc1 |
| – | 10.8 | – | CN(C)CCC(=O)Nc1ccc(C2CCCCC2)cc1 |
| – | 22.2 | – | COCCC(=O)Nc1ccc(C2CCCCC2)cc1 |
| – | 18.7 | – | CC(=O)N1CC(C(=O)Nc2ccc(C3CCCCC3)cc2)C1 |
| – | 14.7 | – | NC(=O)CCNC(=O)c1ccc(C2CCCCC2)cc1 |
| Soluble | 26 | – | O=C(c1ccc(C2CCCCC2)cc1)N1CC(O)C1 |
| – | 15.5 | – | O=C(NCCN1CCCC1=O)c1ccc(C2CCCCC2)cc1 |
| < 1 µM | – | – | O=C(Nc1ccc(C2CCCCC2)cc1)[C@H]1CC1(F)F |
| < 1 µM | – | – | O=C(CC1CCOCC1)Nc1ccc(C2CCCCC2)cc1 |
| Soluble | 10.9 | – | CN1CCN(C(=O)c2ccc(C3CCCCC3)cc2)CC1=O |
